Measurements taken from ChEMBL document CHEMBL4622976, “Development of pH/Glutathione-Responsive Theranostic Agents Activated by Glutathione S-Transferase π for Human Colon Cancer” (J Med Chem, 2020).
Calls of active or inactive are those of the source. The calls are words filed in the database; no cut-off is given here.

Key:
HT-29 [1] = test: Antiproliferative activity against human HT-29 cells by MTT assay; type: functional, cell-based
Procedure, shortened: (§1)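 MTT assay. Cells were grown in DMEM/RPMI 1640 with 10% FBS, penicillin and streptomycin at 37 °C under 5% CO2. After a PBS wash, cells got 0.5 mg/mL MTT for 3 h at 37 °C. Formazan was dissolved in DMSO and absorbance read at 570 nm. Inhibition was expressed as a percentage and IC50 calculated. Means ± SD come from three separate experiments.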

HepG2 = test: Antiproliferative activity against human HepG2 cells by MTT assay; type: functional, cell-based; procedure, shortened: as §1
HT-29 [2] = test: Induction of autophagy in human HT-29 cells assessed as increase in Beclin-1 protein level at 2.5 uM incubated for 72 hrs by Western blot analysis; type: functional, cell-based
Procedure, shortened: (§2)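 HT29 cells (1.5×10^5/mL) were treated for 72 h and lysed. Lysate (0.05 mg/lane) was run on 12% SDS-PAGE and transferred to nitrocellulose. After blocking in 5% non-fat milk, blots were probed for Bax, Bcl-2, cleaved caspase-3, cleaved PARP, LC3, p62 and beclin-1. Levels were normalised to β-actin, and means ± SD taken from three independent assays.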

HT-29 [3] = test: Induction of apoptosis in human HT-29 cells assessed as increase in cleaved caspase-3 protein level at 2.5 uM incubated for 72 hrs by Western blot analysis; type: functional, cell-based; procedure, shortened: as §2
HT-29 [4] = test: Induction of apoptosis in human HT-29 cells assessed as reduction in Bcl2 protein level at 2.5 uM incubated for 72 hrs by Western blot analysis; type: functional, cell-based; procedure, shortened: as §2
[5] = Antiproliferative activity against rat 9L-2 cells by MTT assay; type: functional, cell-based; procedure, shortened: as §1
HT-29 [6] = test: Antitumor activity against human HT-29 cells xenografted in nude BALB/c mouse assessed as reduction in tumor volume at 40 mg/kg, ip dosed every day for 21 days; type: functional, organism-based
[7] = Cytotoxicity against human CCD-841 cells by MTT assay; type: cell-based; procedure, shortened: as §1
HT-29 [8] = test: Induction of apoptosis in human HT-29 cells at 2.5 uM incubated for 72 hrs by FITC-AnnexinV/PI staining based flow cytometry relative to control; type: functional
Procedure, shortened: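 HT29 cells were cultured 12 h, then exposed to compound (0.4, 1.0, 2.5 µM) or vehicle for 72 h. Harvested cells were stained with Annexin V and PI, and apoptotic cell percentages measured by flow cytometry. Means ± SD come from three separate experiments.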

HT-29 [9] = test: Induction of apoptosis in human HT-29 cells assessed as increase in cleaved PARP protein level at 2.5 uM incubated for 72 hrs by Western blot analysis; type: functional, cell-based; procedure, shortened: as §2
HT-29 [10] = test: Induction of autophagy in human HT-29 cells assessed as reduction in p62 protein level at 2.5 uM incubated for 72 hrs by Western blot analysis; type: functional, cell-based
Procedure, shortened: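 HT29 cells (1.5×10^5/mL) exposed to compound or vehicle for 72 h, then lysed. Lysates (0.05 mg/lane) run on 12% SDS-PAGE, transferred to nitrocellulose, blocked with 5% non-fat milk and probed for LC3, p62, beclin-1 and β-actin. Bands quantified relative to β-actin, with LC3-II/LC3-I ratio also calculated; means ± SD from three independent assays.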

HT-29 [11] = test: Antitumor activity against human HT-29 cells xenografted in nude BALB/c mouse assessed as tumor weight level at 40 mg/kg, ip dosed every day for 21 days (reference value: 1.49 +/- 0.27 g); type: functional
HT-29 [12] = test: Induction of apoptosis in human HT-29 cells assessed as increase in Bax protein level at 2.5 uM incubated for 72 hrs by Western blot analysis; type: functional, cell-based; procedure, shortened: as §2
HT-29 [13] = test: Induction of autophagy in human HT-29 cells assessed as increase in LC3-II protein level at 2.5 uM incubated for 72 hrs by Western blot analysis; type: functional, cell-based; procedure, shortened: as §2
[14] = Dissociation constant, pKa of the compound; type: physicochemical
HT-29 [15] = test: Induction of autophagy in human HT-29 cells assessed as reduction in p62 protein level at 10 uM incubated for 72 hrs by Western blot analysis; type: functional, cell-based
Procedure, shortened: (§3)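 HT29 cells (1.5 × 10^5/mL) treated 72 h with compound or vehicle. Lysates loaded at 0.05 mg/lane on 12% SDS-PAGE, transferred to nitrocellulose, blocked in 5% non-fat milk. Probed with antibodies to Bax, Bcl-2, cleaved caspase-3, cleaved PARP, LC3, p62 and beclin-1. Bands quantified relative to β-actin; three independent assays, means ± SD.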

HT-29 [16] = test: Induction of apoptosis in human HT-29 cells assessed as reduction in Bcl2 protein level at 10 uM incubated for 72 hrs by Western blot analysis; type: functional, cell-based; procedure, shortened: as §3
HT-29 [17] = test: Induction of autophagy in human HT-29 cells assessed as increase in Beclin-1 protein level at 10 uM incubated for 72 hrs by Western blot analysis; type: functional, cell-based; procedure, shortened: as §3
HT-29 [18] = test: Induction of autophagy in human HT-29 cells assessed as increase in LC3-II protein level at 10 uM incubated for 72 hrs by Western blot analysis; type: functional, cell-based; procedure, shortened: as §3
HT-29 [19] = test: Induction of apoptosis in human HT-29 cells at 10 uM incubated for 72 hrs by FITC-AnnexinV/PI staining based flow cytometry relative to control; type: functional
Procedure, shortened: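 HT29 cells cultured 12 h, then exposed to compound or vehicle for 72 h. Harvested cells stained with Annexin V plus a viability dye for 15 min at 37 °C. Percentage of apoptotic cells determined by flow cytometry; means ± SD from three separate experiments, compared with control.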

HT-29 [20] = test: Induction of apoptosis in human HT-29 cells assessed as increase in cleaved caspase-3 protein level at 10 uM incubated for 72 hrs by Western blot analysis; type: functional, cell-based; procedure, shortened: as §3
HT-29 [21] = test: Induction of apoptosis in human HT-29 cells assessed as increase in Bax protein level at 10 uM incubated for 72 hrs by Western blot analysis; type: functional, cell-based; procedure, shortened: as §3
HT-29 [22] = test: Induction of apoptosis in human HT-29 cells assessed as increase in cleaved PARP protein level at 10 uM incubated for 72 hrs by Western blot analysis; type: functional, cell-based; procedure, shortened: as §3

COc1cc(-c2nc(N)cc3c2[nH]c2ccccc23)cc(OC)c1OC
IC50 (HT-29 [1]): 13.5 µM
IC50 (HepG2): 17.1 µM

C/C=C/C(=O)OCC1=CCCCC1=O
Activity (HT-29 [2]): Active
Activity (HT-29 [3]): Active
IC50 (HT-29 [1]): 4.37 µM
Activity (HT-29 [4]): Active
IC50 (HepG2): 5.93 µM
IC50 [5]: 7.79 µM
Activity (HT-29 [6]): Active
IC50 [7]: 7.83 µM
Activity (HT-29 [8]): 28.8%
Activity (HT-29 [9]): Active
Activity (HT-29 [10]): Active
Activity (HT-29 [11]): 0.81 g
Activity (HT-29 [12]): Active
Activity (HT-29 [13]): Active

COc1cc(-c2nc(N(C(=O)OCC3=CCCCC3=O)C(=O)OCC3=CCCCC3=O)cc3c2[nH]c2ccccc23)cc(OC)c1OC
IC50 (HT-29 [1]): 1.45 µM
IC50 (HepG2): 2.69 µM
pKa [14]: 5.3
IC50 [5]: 4.85 µM
IC50 [7]: 28.1 µM

COc1ccc2c(c1)[nH]c1c(C)nccc12 [HARMINE]
IC50 (HT-29 [1]): 41.8 µM
Activity (HT-29 [15]): Active
IC50 (HepG2): 49.6 µM
Activity (HT-29 [16]): Active
Activity (HT-29 [17]): Active
Activity (HT-29 [18]): Active
IC50 [5]: 47.8 µM
Activity (HT-29 [19]): 20.9%
Activity (HT-29 [20]): Active
Activity (HT-29 [21]): Active
IC50 [7]: > 50 µM
Activity (HT-29 [22]): Active
